# Test results: ChEMBL document CHEMBL1926549, “First chemical feature-based pharmacophore modeling of potent retinoidal retinoic acid metabolism blocking agents (RAMBAs): identification of novel RAMBA scaffolds” (Eur J Med Chem, 2012)
# System: not listed separately
# Assay: Inhibition of CYP26 in hamster liver microsomes assessed as [11,12-[3H]ATRA metabolism treated 3 mins before [11,12,3H]ATRA addition measured after 30 mins by HPLC analysis
# Parameters: species or system Cricetinae, Microsome
# Settings: not given
row,Structure (SMILES),IC50 [nM]
1,CC1=C(/C=C/C(C)=C/C=C/C(C)=C/C(=O)O)C(C)(C)CCC1n1ccnc1 (racemic),2.33
2,CC1=C(/C=C/C(C)=C/C=C/C(C)=C/C(=O)O)C(C)(C)CCC1n1cncn1 (racemic),5.84
3,COC(=O)/C=C(C)/C=C/C=C(C)/C=C/C1=C(C)C(n2ccnc2)CCC1(C)C (racemic),0.009

# Now from value to compound:
row,IC50 [nM],Structure (SMILES)
1,2,COC(=O)/C=C(C)/C=C/C=C(C)/C=C/C1=C(C)C(n2cncn2)CCC1(C)C (racemic)
2,0.05,CC1=C(/C=C/C(C)=C/C=C/C(C)=C/C(=O)n2ccnc2)C(C)(C)CCC1n1cncn1 (racemic)

# System: Cricetinae
# Assay: Inhibition of CYP26 in hamster liver microsomes assessed as [11,12-[3H]ATRA metabolism at 100 nM treated 3 mins before [11,12,3H]ATRA addition measured after 30 mins by HPLC analysis
# Settings: Microsome
# In short: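 Hamster liver microsomes (500 μg/mL stock) were used in 0.1 M phosphate buffer, pH 7.4, with NADPH (20 mM stock), MgCl2 and BSA. Inhibitor at 100 nM in DMSO was preincubated for 3 min at 37 °C. [11,12-3H]-ATRA was then added at 20 μM and incubated 30 min under oxygen at 37 °C. The reaction was stopped with formic acid, extracted with ethyl acetate/methanol/BHA, and radiolabelled polar metabolites were quantified by HPLC.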
row,Structure (SMILES),inhibition [%]
1,O=C(Oc1ccc(CC/C=C/CCc2ccc(OC(=O)c3ccccc3)cc2)cc1)c1ccccc1,30.4
2,CCCCCCC(CCCCCCCCCCC(=O)OC(C)(C)C)OC(C)=O (stereo not given),36.2
3,COC(=O)CCCCCc1ccc(Cc2ccc(CCCCCC(=O)OC)cc2)cc1,31.4
4,Nc1nc(Cl)cc(NCCCCCCCCCCNc2cc(Cl)nc(N)n2)n1,32.7
5,CCOC(=O)c1cnn(-c2ccc(Cc3ccc(-n4ncc(C(=O)OCC)c4C)cc3)cc2)c1C,49.8
6,COc1ccc(/C(C)=N/OC(=O)c2cc(OC)c(OC)c(OC)c2)cc1CSc1ccccn1,28.5
7,CCOC(=O)CCCCCCCCCCCCCCCCC(=O)OCC,29.5
8,Nc1nc(Cl)cc(NCCCCCCCCNc2cc(Cl)nc(N)n2)n1,18.1
9,C/C(=N\CCCCCC/N=C(\C)c1cc(O)ccc1O)c1cc(O)ccc1O,22.2
10,COC(=O)c1cc(OCC#CC#CCOc2ccc(O)c(C(=O)OC)c2)ccc1O,17.9
11,Cc1cc(CC(C)C2CCC(C)C(c3ccc(O)c(C)c3)C2)ccc1O (stereo not given),33.8
12,COc1cc(/C=N/CCCC/N=C/c2cc(OC)c(OC)c(OC)c2)cc(OC)c1OC,27.3

# Second part, the compound after the results:
row,inhibition [%],Structure (SMILES)
1,42.8,Cc1nc(N)nc(O)c1CCCNc1ccc(CCCCC(=O)CCl)cc1
2,34.3,CCOc1cc(/C=N/N2CCN(/N=C/c3ccc(O)c(OCC)c3)CC2)ccc1O
3,54.7,CCOC(=O)/C=C(\C)NCCSSCCN/C(C)=C/C(=O)OCC
4,34.8,O=C(Nc1ccc(OCCCCCOc2ccccc2)cc1)C(F)(F)F
5,38.6,C/C(=N\Cc1cccc(C/N=C(\C)c2ccccc2O)c1)c1ccccc1O
6,21.2,CNC(=S)N/N=C(\C)CCCCCCCCCCCC/C(C)=N/NC(=S)NC
7,29.4,Cc1nc(N)nc(O)c1CCCNc1ccc(CCCCC2(CCl)OCCO2)cc1
8,20.5,CC(SCCCCCCCCCCSC(C)C(=O)O)C(=O)O (stereo not given)
